Out of some 320,000 compounds screened, about 380 (0.12%) were called active. The sample holds actives, similar compounds and a random draw of the others, so the mix is not that of the screen. Values without a mark were called inactive.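 The calls were made as follows: active = percent inhibition above the cutoff of mean plus 3 SD of all tested compounds, set per screening campaign (cut at about 20% in these data); inactive = the rest.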
Target: Photoreceptor-specific nuclear receptor (Homo sapiens) (UniProt Q9Y5X4)
Test: disruption of NR2E3 corepressor interaction – biochemical, TR-FRET, GST-NR2E3, biotin-RetCOR, NR2E3 agonist project, primary screen (AID 2300);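 also: 0% = DMSO wells and 100% = biotin wells as full block of FRET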
Conditions: 1536-well, at 4.78 µM, active compounds read high
How it was run: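 Test system: GST-NR2E3 and biotin-RetCOR proteins | Quantity: 1.35 nM GST-tagged NR2E3 final | Medium: Tris pH 7.5 | Also added: 7 nM biotin-RetCOR | Dosing: Compound at 4.8 µM, single dose | Timing: 5 h at 4 °C | Detection: Time-resolved FRET | Read-out basis: Percent inhibition | Benchmarks: Biotin wells as high control, 0.6% DMSO wells as low control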

Sequence of Photoreceptor-specific nuclear receptor (Homo sapiens) (Q9Y5X4 whole entry, looked up): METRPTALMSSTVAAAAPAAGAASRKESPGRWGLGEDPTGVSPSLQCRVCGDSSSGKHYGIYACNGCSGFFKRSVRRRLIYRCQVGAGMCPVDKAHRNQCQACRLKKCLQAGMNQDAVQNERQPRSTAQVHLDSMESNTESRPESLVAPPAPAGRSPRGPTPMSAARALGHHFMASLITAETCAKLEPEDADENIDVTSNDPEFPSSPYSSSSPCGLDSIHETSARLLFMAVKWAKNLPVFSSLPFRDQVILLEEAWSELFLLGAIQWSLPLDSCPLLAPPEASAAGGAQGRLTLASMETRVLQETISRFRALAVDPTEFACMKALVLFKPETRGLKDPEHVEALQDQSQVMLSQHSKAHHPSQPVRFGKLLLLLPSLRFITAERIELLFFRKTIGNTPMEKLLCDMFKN

In order of falling inhibition of corepressor binding:
1. C=CCOc1cccc(C2C(C(=O)c3ccc(C)o3)=C(O)C(=O)N2c2nnc(C)s2)c1 (stereo not given)  14.1%
2. O=C(OCC1O[C@@H](OC(=O)c2cc(O)c(O)c(O)c2)[C@@H](OC(=O)c2cc(O)c(O)c(O)c2)[C@@H](OC(=O)c2cc(O)c(O)c(O)c2)[C@@H]1OC(=O)c1cc(O)c(O)c(O)c1)c1cc(O)c(O)c(O)c1 (stereo not given in full)  11.9%
3. CCCOc1ccc(C2C(C(=O)c3ccc(C)o3)=C(O)C(=O)N2CCCn2ccnc2)cc1 (stereo not given)  11.4%
4. O=C(COC(=O)c1ccc(F)cc1F)Nc1ncccn1  8.41%
5. CCOc1ccc(OCC)c(NC(=O)C(NS(=O)(=O)c2ccc3c(c2)oc(=O)n3C)C(C)C)c1 (stereo not given)  5.32%
6. CCc1ccc(NC(=O)CN2CCC(C(=O)c3ccc(OC)cc3)CC2)cc1  4.08%
7. Cc1ccc(CN2CCN(Cc3ccc(OCCO)cc3)CC2CCO)o1 (stereo not given)  3.85%
8. COc1cccc(-n2cc(C(=O)O)c3ccccc3c2=O)c1  3.78%
9. O=[N+]([O-])c1ccc(Oc2ccc(F)cc2Br)c2ccncc12  3.74%
10. C/C(=N/NC(=O)CSc1ccccn1)c1ccc([N+](=O)[O-])cc1  3.53%
11. C=C1c2c(Cl)ccc(O)c2C(O)=C2C(=O)[C@]3(O)C(O)=C(C(N)=O)C(=O)[C@@H](N(C)C)[C@@H]3[C@@H](O)C12 (stereo not given in full)  3.15%
12. COc1ccc(/C=C/C(=O)NC(=S)N2CCCC(C(N)=O)C2)cc1 (stereo not given)  3.08%
13. CC[C@@H](C)[C@@H](C(=O)N1CCN(C(=O)OC(C)(C)C)CC1)n1cc(CCC(=O)O)nn1  2.89%
14. Cc1ccn2c(c1)nc(=O)c1cc(S(=O)(=O)N3CCC(C)CC3)ccc12  2.72%
15. CC(NC(=O)c1ccc(S(=O)(=O)Nc2ccccc2)cc1)c1ccc(S(N)(=O)=O)cc1 (stereo not given)  2.43%
16. CC(C)CCNC(=O)C1CCCN(S(=O)(=O)c2ccc(F)cc2)C1 (stereo not given)  2.4%
17. COc1ccc(C2c3[nH]c4ccccc4c3CCN2CCCn2cccn2)cc1C (stereo not given)  1.77%
18. CCc1nn(CCCC(=O)NCc2ccc(C)cc2)c(=O)c2cc3occc3n12  1.62%
19. O=c1[nH]c(CCl)nc2cc(-c3ccc(Cl)cc3)sc12  1.58%
20. O=C(COC(=O)CNS(=O)(=O)c1ccc(F)c(F)c1F)NC1CCCC1  1.54%
21. O=C(CNC(=O)c1ccc(Br)o1)NCC1CCCO1 (stereo not given)  1.48%
22. O=C(Nc1ccccc1Cl)NC1(C(=O)N2CCOCC2)CCCCC1  1.2%
23. CN(CC(=O)NCc1ccc2c(c1)OCO2)CC(=O)Nc1ccc(F)c(F)c1F  1.07%
24. N#C/C(=C/c1ccc(Cl)cc1)NC(=O)c1ccccc1  0.97%
25. CCCOC(=O)c1c(NC(=O)c2cnn3c2NC(c2ccccc2)CC3C(F)(F)F)sc2c1CCCC2 (stereo not given)  0.87%
26. Cc1ccc(Sc2ccncc2S(N)(=O)=O)cc1  0.79%
27. Cc1ccn(C(CC(=O)c2ccc(Br)cc2)C(=O)O)n1 (stereo not given)  0.75%
28. Cc1cc(NC(=O)Nc2ccccc2[N+](=O)[O-])no1  0.41%
29. CC1(C)Cc2ccccc2-c2nc(CN3CCOCC3)[nH]c(=O)c21  0.32%
30. C[C@@H](NC(=O)c1nc[nH]c1C(=O)N1CCN(C(=O)OC(C)(C)C)CC1)c1ccccc1  0.22%
31. CCN(CC)S(=O)(=O)c1ccc(N(C)Cc2cccc(OC)c2OC)nc1  -0.21%
32. Cn1cc(CN2CCCC(CO)C2)c(-c2ccc(Oc3ccccc3)cc2)n1 (stereo not given)  -0.36%
33. C/C(=C\c1ccco1)CN1CCC(N2CCC(C(=O)N3CCOCC3)CC2)CC1  -0.38%
34. CN(C(=O)CSc1nnc(-c2ccc(C(C)(C)C)cc2)n1C)C1CCS(=O)(=O)C1 (stereo not given)  -0.57%
35. CCCC(=O)n1nc(NCc2ccc(OC)cc2)nc1NCc1ccc(OC)cc1  -0.61%
36. CC(=O)N1CCSc2ccc(S(=O)(=O)N3CCC(C)CC3)cc21  -0.82%
37. COC(=O)C1=NN(c2ccccc2)C2C(=O)N(c3ccccc3OC)C(=O)C12 (stereo not given)  -1.01%
38. COc1ccccc1C(=O)Nc1ccnn1C1CCN(Cc2cnn(C)c2)CC1  -1.2%
39. COc1cc([C@H](Cc2ccccc2)NC(C)=O)oc(=O)c1  -1.34%
40. Cc1ccc(N2C(=O)C(CC(=O)Nc3cccc(F)c3)N(CCc3ccncc3)C2=O)cc1 (stereo not given)  -1.41%
41. CCN(C(=O)COC(=O)/C=C/c1nc2ccccc2s1)C1CCS(=O)(=O)C1 (stereo not given)  -1.91%
42. C=CCn1c(SCc2ccc(Cl)c(Cl)c2)nnc1C(CO)NC(=O)c1ccc(OC)cc1 (stereo not given)  -1.93%
43. COc1ccc(CNC(=O)CN(Cc2ccc(Cl)cc2)S(C)(=O)=O)cc1  -2.12%
44. C[C@H](NC(=O)c1nc[nH]c1C(=O)NCC(=O)OC(C)(C)C)c1ccccc1  -2.19%
45. CCC1(CC)Cc2ccccc2-c2nc(CCl)[nH]c(=O)c21  -2.67%
46. Cc1coc2c(O)cc3c(c12)OC1(N2CCCCC2)C(=O)NCCCC31 (stereo not given)  -2.68%
47. CC(C)CCNc1nc(N2CCCC2)c2c(c1C#N)CCN(C)C2  -2.99%
48. COc1ccc(NC(=O)CSc2nnc(Cc3ccccc3)c(=O)n2N)cc1  -3.17%
49. CCc1ccnc(NS(=O)(=O)c2ccc3c(c2)OCCO3)c1  -3.2%
50. COc1cccc(N2C(=O)CN(Cc3ccccc3)C2=S)c1  -3.57%
51. Cc1ccc(C(=O)Nc2ccc(C)c(S(=O)(=O)N(C)C)c2)s1  -3.92%
52. CSc1sc(C(=O)NC(=O)NCc2cccnc2)c(C)c1-c1ccon1  -5.08%

With `C=CCOc1cccc(C2C(C(=O)c3ccc(C)o3)=C(O)C(=O)N2CCCn2ccnc2)c1` (stereo not given) the inhibition of corepressor binding was 25.8% (active).
For `COc1cccc(-n2c(=S)[nH]c3c(oc4ccccc43)c2=O)c1`, the inhibition of corepressor binding was 29.2% (active).
For `CC1(C)Cc2ccccc2-c2[nH]c(=S)[nH]c(=O)c21`, the inhibition of corepressor binding was 49.1% (active).

— PubChem BioAssay AID2300 (The Scripps Research Institute Molecular Screening Center, 2010)
